Experimental data published in article PMC7161550 (British Journal of Pharmacology, 2020).
Where “and” joins values, the source holds several entries; their conditions need not be identical. Equal values may be shown once. Entries after “also recorded” stand apart in the source; their conditions may differ. Read-outs that look alike come from different tables or passages of the source.

What was measured:
[1] = molecular target: T1, rat brain fatty acid amide hydrolase (FAAH) (Rattus norvegicus, UniProt P97612); assay type: biochemical
T1 sequence (P97612 1-579): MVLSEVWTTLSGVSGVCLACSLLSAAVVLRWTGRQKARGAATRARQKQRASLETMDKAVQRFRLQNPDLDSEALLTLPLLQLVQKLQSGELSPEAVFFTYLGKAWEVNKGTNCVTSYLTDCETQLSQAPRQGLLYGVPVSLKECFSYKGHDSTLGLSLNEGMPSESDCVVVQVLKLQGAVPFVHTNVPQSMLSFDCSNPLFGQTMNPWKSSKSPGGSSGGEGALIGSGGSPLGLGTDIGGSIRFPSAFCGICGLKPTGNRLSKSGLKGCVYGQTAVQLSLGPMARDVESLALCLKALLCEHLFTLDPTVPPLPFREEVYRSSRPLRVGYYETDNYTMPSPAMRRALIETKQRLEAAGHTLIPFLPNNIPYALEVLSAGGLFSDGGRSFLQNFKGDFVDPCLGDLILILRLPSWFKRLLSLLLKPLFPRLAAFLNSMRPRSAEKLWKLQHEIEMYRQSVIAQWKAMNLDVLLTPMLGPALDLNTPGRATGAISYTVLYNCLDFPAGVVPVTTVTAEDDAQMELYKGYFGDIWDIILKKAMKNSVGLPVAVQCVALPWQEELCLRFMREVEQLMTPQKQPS
Summary of the method: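 Rat brain membranes from Wistar rats, 10 μg protein, in 1 mM EDTA, 10 mM Tris, pH 7.6. Test compound at 1 nM–10 μM, pre-incubated with enzyme 5–60 min, or reaction started with enzyme when not pre-incubated. Substrate 2 μM AEA + 5 nM 3H‑AEA + 0.1% fatty acid-free BSA, 30 min at room temperature with agitation. Charcoal stop; supernatant 3H‑ethanolamine counted. Blank and vehicle controls; IC50 from normalized variable-slope sigmoidal fit.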

[2] = molecular target: T2, rat brain fatty acid amide hydrolase (Rattus norvegicus, UniProt P97612); test: FAAH progression curves, kinetic constants k obs and k inact/K I; assay type: biochemical; conditions: inhibition of rat brain FAAH, 37°C
T2 sequence (P97612 1-579): T1 sequence (P97612 1-579)

COS‐hFAAH cells = test: Quantification of compounds in COS‐hFAAH supernatant, cell lysates and medium; assay type: in vitro ADME; conditions: 1, 3 and 24 hr
[3] = molecular target: T3, mouse liver fatty acid amide hydrolase (FAAH) (Mus musculus, UniProt O08914); test: Ex vivo FAAH activity in mouse liver after oral administration; conditions: for ED50 [95% CI] Liver: 8 hr after oral administration
T3 sequence (O08914 1-579): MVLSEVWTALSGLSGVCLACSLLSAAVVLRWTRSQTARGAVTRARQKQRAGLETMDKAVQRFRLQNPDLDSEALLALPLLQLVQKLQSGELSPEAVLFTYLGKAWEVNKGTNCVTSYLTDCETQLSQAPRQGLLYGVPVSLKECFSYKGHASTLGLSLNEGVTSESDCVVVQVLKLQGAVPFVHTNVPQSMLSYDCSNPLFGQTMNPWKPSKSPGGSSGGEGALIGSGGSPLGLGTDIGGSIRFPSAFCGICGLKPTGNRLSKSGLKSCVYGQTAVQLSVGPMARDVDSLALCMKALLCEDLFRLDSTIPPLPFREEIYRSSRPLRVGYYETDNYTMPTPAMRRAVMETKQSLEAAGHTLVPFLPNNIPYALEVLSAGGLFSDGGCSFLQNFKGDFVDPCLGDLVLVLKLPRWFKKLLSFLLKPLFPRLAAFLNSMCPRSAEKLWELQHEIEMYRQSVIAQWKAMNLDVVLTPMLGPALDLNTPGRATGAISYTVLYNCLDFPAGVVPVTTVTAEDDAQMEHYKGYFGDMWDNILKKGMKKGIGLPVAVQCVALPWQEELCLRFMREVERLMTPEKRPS
Summary of the method: (§1)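 Liver and half-brain were collected into FAAH membrane buffer (3 mM MgCl2, 1 mM EDTA, 50 mM Tris HCl, pH 7.4) and stored at −20°C. Homogenates (15 μg protein brain, 5 μg liver) were pre-incubated 15 min at 37°C. AEA + 3H‑AEA + BSA was added for 10 min (brain) or 7 min (liver), then charcoal. Scintillation counting gave % remaining activity versus controls after blank subtraction.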

[4] = molecular target: T4, mouse brain fatty acid amide hydrolase (FAAH) (Mus musculus, UniProt O08914); test: Ex vivo FAAH activity in mouse brain after oral administration; conditions: for ED50 [95% CI] Brain: 8 hr after oral administration
T4 sequence (O08914 1-579): T3 sequence (O08914 1-579)
Summary of the method: as §1

[5] = system: brain fatty acid amides (AEA, PEA, OEA); test: Fatty acid amides; assay type: in vivo; conditions: mouse brain, 8 hr
Summary of the method: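 Frozen brains were thawed at 4°C and weighed. Each sample was extracted with chloroform:MeOH (2:1) plus 0.1 M phosphate buffer, pH 5.6. Deuterated internal standards were spiked in: AEA‑d8, PEA‑d4 and OEA‑d2 for the fatty acid amides, and 2‑AG‑d8 for 2‑AG.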

[6] = Plasma and brain levels of BIA 10‐2474 and PF‐04457845 in mice; assay type: in vivo; conditions: mouse; for Tmax / half-life / AUC(0-t) / Cmax: po
[7] = system: 229 assays for receptors, enzymes, transporters, ion channels, hormones, growth factors and inflammatory mediators; assay type: binding; conditions: 10 and 50 μM
[8] = molecular target: T5, fatty acid amide hydrolase (Rattus norvegicus, UniProt P97612); test: Gel‐based competitive ABPP in vitro, TAMRA‐FP probe, rat brain fractions; assay type: biochemical; conditions: 1 hr
T5 sequence (P97612 1-579): T1 sequence (P97612 1-579)
Summary of the method: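 Rat brain membrane and soluble protein extracts (200 μg) were incubated 1 hr at room temperature with test compound at 1 nM–100 μM, DMSO vehicle or PMSF 3 mM. Active serine hydrolases were then labelled with TAMRA‑FP probe (2 μM final) for 1 hr at room temperature. Bands were visualized by in-gel fluorescence.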

[9] = brain (without cerebellum), 0.3 mg/kg

CN(C(=O)n1cnc(-c2ccc[n+]([O-])c2)c1)C1CCCCC1 [BIA 10‐2474, 3‐(1‐(cyclohexyl (methyl)carbamoyl)‐1H‐imidazol‐4‐yl)pyridine 1‐oxide]
IC50 ([1]; IC50 [95% CI], pre‐incubation 0 min): 1.13 µM
IC50 ([1]; IC50 [95% CI], pre‐incubation 5 min): 1.18 µM
IC50 ([1]; IC50 [95% CI], pre‐incubation 15 min): 0.626 µM
IC50 ([1]; IC50 [95% CI], pre‐incubation 30 min): 0.424 µM
IC50 ([1]; IC50 [95% CI], pre‐incubation 45 min): 0.36 µM
IC50 ([1]; IC50 [95% CI], pre‐incubation 60 min): 0.398 µM
IC50 ([1]; IC50 values over all pre‐incubation times, rat brain membranes): 0.36 to 1.13 µM
IC50 fold higher than those for JNJ‐42165279 ([1]; rat brain membranes): 2–4 fold
k inact/K I [2]: 1,243 M·s^−1
detection in cell lysates (COS‐hFAAH cells): undetectable
stability in cellular media over time (COS‐hFAAH cells): stable
ED50 [95% CI] Liver ([3]; 480 min): 6.2 μg·kg^−1 and 6.2 [4.8, 7.9] μg·kg^−1
inhibition at 0.1 mg/kg ([3]; po, read-out: inhibition of liver FAAH): > 96.5%
ED50 [95% CI] Brain ([4]; 480 min): 13.5 μg·kg^−1 and 13.5 [10.2, 17.7] μg·kg^−1
inhibition at 0.1 mg/kg ([4]; po, read-out: maximal inhibition of brain FAAH): 91.4%
AEA ([5]; 0.01 mg·kg^−1 p.o.): 89.5 ± 9.3 % of control
OEA ([5]; 0.01 mg·kg^−1 p.o.): 109.1 ± 8.6 % of control
PEA ([5]; 0.01 mg·kg^−1 p.o.): 107.2 ± 8.8 % of control
AEA ([5]; 0.03 mg·kg^−1 p.o.): 87.0 ± 10.3 % of control
OEA ([5]; 0.03 mg·kg^−1 p.o.): 143.1 ± 30.6 % of control
PEA ([5]; 0.03 mg·kg^−1 p.o.): 178.6 ± 62.7 % of control
AEA ([5]; 0.1 mg·kg^−1 p.o.): 136.8 ± 16.4 % of control
OEA ([5]; 0.1 mg·kg^−1 p.o.): 676.5 ± 89.8 % of control
PEA ([5]; 0.1 mg·kg^−1 p.o.): 1027.6 ± 148.0 % of control
AEA ([5]; 0.3 mg·kg^−1 p.o.): 172.1 ± 29.5 % of control
OEA ([5]; 0.3 mg·kg^−1 p.o.): 804.0 ± 107.6 % of control
PEA ([5]; 0.3 mg·kg^−1 p.o.): 1,223.3 ± 159.6 % of control
Brain AUClast ([6]; 0.1 mg·kg^−1 p.o.): 11.3 ng·h/g
Brain C max ([6]; 0.1 mg·kg^−1 p.o.): 5.3 ng/g
maximum level in brain ([6]; 0.1 mg·kg^−1 p.o., equivalent of 5.3 ng·g^−1): 18 nM
maximum level in plasma ([6]; 0.1 mg·kg^−1 p.o., equivalent of 33.0 ng·ml^−1): 109 nM
Brain AUClast ([6]; 0.3 mg·kg^−1 p.o.): 60.8 ng·h/g
Brain C max ([6]; 0.3 mg·kg^−1 p.o.): 21.6 ng/g
Tmax ([6]; brain (without cerebellum), 0.1 mg/kg): 1 h
Tmax [6, 9]: 1 h
half-life [6, 9]: 1.75 h
AUC(0-t) ([6]; plasma, 0.1 mg/kg): 0.11 µg·h/mL
Cmax ([6]; plasma, 0.1 mg/kg): 0.033 µg/mL
Tmax ([6]; plasma, 0.1 mg/kg): 1 h
half-life ([6]; plasma, 0.1 mg/kg): 2.2 h
AUC(0-t) ([6]; plasma, 0.3 mg/kg): 0.338 µg·h/mL
Cmax ([6]; plasma, 0.3 mg/kg): 0.104 µg/mL
Tmax ([6]; plasma, 0.3 mg/kg): 1 h
half-life ([6]; plasma, 0.3 mg/kg): 1.9 h
off‐target activity at the sites studied [7]: no significant activity
concentration that completely inhibited the band corresponding to the MW of FAAH [8]: 100 µM

O=C(Nc1cccnn1)N1CCC(=Cc2cccc(Oc3ccc(C(F)(F)F)cn3)c2)CC1 [PF‐04457845]
IC50 ([1]; read-out: IC50 [95% CI], pre‐incubation 0 min): 0.0039 µM
IC50 ([1]; read-out: IC50 [95% CI], pre‐incubation 5 min): 0.0028 µM
IC50 ([1]; read-out: IC50 [95% CI], pre‐incubation 15 min): 0.0015 µM
IC50 ([1]; read-out: IC50 [95% CI], pre‐incubation 30 min): 0.0027 µM
IC50 ([1]; read-out: IC50 [95% CI], pre‐incubation 45 min): 0.0027 µM
IC50 ([1]; read-out: IC50 [95% CI], pre‐incubation 60 min): 0.002 µM
k inact/K I [2]: 167,333 M·s^−1
detection in cell lysates (COS‐hFAAH cells): detected
stability in cellular media over time (COS‐hFAAH cells): not stable
liver FAAH activity, % of control levels ([3]; 0.1 mg·kg^−1 p.o., 48 hr): 72.3%
inhibition of hepatic FAAH, mean values ([3]; 0.1 mg·kg^−1 p.o., over 24 hr): above 88.7%
ED50 [95% CI] Liver [3]: 2.0 [1.8, 2.2] μg·kg^−1
brain FAAH activity, % of control levels ([4]; 0.1 mg·kg^−1 p.o., 48 hr): 43.8%
inhibition of cerebral FAAH, mean values ([4]; 0.1 mg·kg^−1 p.o., over 24 hr): above 88.7%
ED50 [95% CI] Brain [4]: 4.3 [1.8, 9.9] μg·kg^−1
AEA ([5]; 0.003 mg·kg^−1 p.o.): 88.5 ± 7.5 % of control
OEA ([5]; 0.003 mg·kg^−1 p.o.): 97.1 ± 8.0 % of control
PEA ([5]; 0.003 mg·kg^−1 p.o.): 100.6 ± 16.4 % of control
AEA ([5]; 0.01 mg·kg^−1 p.o.): 220.2 ± 46.9 % of control
OEA ([5]; 0.01 mg·kg^−1 p.o.): 837.5 ± 115.5 % of control
PEA ([5]; 0.01 mg·kg^−1 p.o.): 984.3 ± 107.1 % of control
AEA ([5]; 0.03 mg·kg^−1 p.o.): 257.6 ± 16.9 % of control
OEA ([5]; 0.03 mg·kg^−1 p.o.): 886.1 ± 42.6 % of control
PEA ([5]; 0.03 mg·kg^−1 p.o.): 1073.1 ± 85.1 % of control
AEA ([5]; 0.1 mg·kg^−1 p.o.): 268.7 ± 10.8 % of control
OEA ([5]; 0.1 mg·kg^−1 p.o.): 933.4 ± 17.5 % of control
PEA ([5]; 0.1 mg·kg^−1 p.o.): 1080.9 ± 62.0 % of control
AEA ([5]; 0.3 mg·kg^−1 p.o.): 309.4 ± 16.6 % of control
OEA ([5]; 0.3 mg·kg^−1 p.o.): 961.4 ± 48.2 % of control
PEA ([5]; 0.3 mg·kg^−1 p.o.): 1,141.9 ± 56.3 % of control
Plasma AUClast ([6]; 0.03 mg·kg^−1 p.o.): 0.0043 µg·h/mL
Plasma C max ([6]; 0.03 mg·kg^−1 p.o.): 0.0013 µg/mL
Plasma t max ([6]; 0.03 mg·kg^−1 p.o.): 2 h
detection in the brain ([6]; 0.03 mg·kg^−1 p.o.): not detectable
Brain AUClast ([6]; 0.1 mg·kg^−1 p.o.): 22.9 ng·h/g
Brain C max ([6]; 0.1 mg·kg^−1 p.o.): 3.7 ng/g
Brain t max ([6]; 0.1 mg·kg^−1 p.o.): 2 h
Plasma AUClast ([6]; 0.1 mg·kg^−1 p.o.): 0.2383 µg·h/mL
Plasma C max ([6]; 0.1 mg·kg^−1 p.o.): 0.0383 µg/mL
Plasma t max ([6]; 0.1 mg·kg^−1 p.o.): 2 h
brain levels, fold lower than in plasma ([6]; 0.1 mg·kg^−1 p.o.): approximately 10 fold
off‐target activity at the sites studied [7]: active at a number of sites; also recorded: significant activity at several receptors, transporters and ion channels
concentration that completely inhibited the band corresponding to the MW of FAAH [8]: 0.1 µM
